Assay results: ChEMBL document CHEMBL5058577, “EUbOPEN Chemogenomics Library 2 (Multiplex)” (2022)

Tested on: Fibroblast
Test: Multiplex assay against human fibroblast
Type: toxicity, cell-based
Method in brief: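 At seeding, live cells were stained with Hoechst33342, BioTracker Green Microtubule Cytoskeleton Dye, MitoTracker Red and Annexin V Alexa Fluor 680. After compound addition they were imaged on a CQ1 microscope at 37°C and 5% CO2, and CellPathfinder machine-learning gating sorted them into Hoechst high-intensity objects or normal cells, with normal cells further split into healthy, pyknosed or fragmented nuclei and pyknosed cells into mitotic or apoptotic. Tubulin, mitochondrial-mass and membrane-permeability phenotypes are given as per cents of cells with healthy nuclei.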

[1] = 12 h, 1 µM, compound concentration 1 uM, replicate 1
[2] = 12 h, 1 µM, compound concentration 1 uM, replicate 2
[3] = 12 h, 10 µM, compound concentration 10 uM, replicate 1
[4] = 12 h, 10 µM, compound concentration 10 uM, replicate 2
[5] = 24 h, 1 µM, compound concentration 1 uM, replicate 1
[6] = 24 h, 1 µM, compound concentration 1 uM, replicate 2
[7] = 24 h, 10 µM, compound concentration 10 uM, replicate 1
[8] = 24 h, 10 µM, compound concentration 10 uM, replicate 2
[9] = 48 h, 1 µM, compound concentration 1 uM, replicate 1
[10] = 48 h, 1 µM, compound concentration 1 uM, replicate 2
[11] = 48 h, 10 µM, compound concentration 10 uM, replicate 1
[12] = 48 h, 10 µM, compound concentration 10 uM, replicate 2

Cc1ccc(F)cc1C(=O)Nc1ccc(C(=O)N2Cc3cccn3Cc3ccccc32)c(Cl)c1 [LIXIVAPTAN]
Population Apoptotic (%) [1]: 40%
Population Fragmented Nuclei (%) [1]: 11%
Population Healthy Nuclei (%) [1]: 73%
Population Hoechst High Intensity Objects (%) [1]: 5%
Population Membrane Permeable-Phenotype (%) [1]: 0%
Population Mitochondria Different-Phenotype (%) [1]: 3%
Population Mitotic Cells (%) [1]: 59%
Population Normal (%) [1]: 94%
Population Pyknosed Nuclei (%) [1]: 15%
Population Tubulin-Different-Phenotype (%) [1]: 28%
Total Cell Count [1]: 186
Population Apoptotic (%) [2]: 50%
Population Fragmented Nuclei (%) [2]: 30%
Population Healthy Nuclei (%) [2]: 47%
Population Hoechst High Intensity Objects (%) [2]: 3%
Population Membrane Permeable-Phenotype (%) [2]: 1%
Population Mitochondria Different-Phenotype (%) [2]: 9%
Population Mitotic Cells (%) [2]: 50%
Population Normal (%) [2]: 96%
Population Pyknosed Nuclei (%) [2]: 21%
Population Tubulin-Different-Phenotype (%) [2]: 38%
Total Cell Count [2]: 117
Population Apoptotic (%) [3]: 34%
Population Fragmented Nuclei (%) [3]: 18%
Population Healthy Nuclei (%) [3]: 58%
Population Hoechst High Intensity Objects (%) [3]: 0%
Population Membrane Permeable-Phenotype (%) [3]: 2%
Population Mitochondria Different-Phenotype (%) [3]: 5%
Population Mitotic Cells (%) [3]: 65%
Population Normal (%) [3]: 99%
Population Pyknosed Nuclei (%) [3]: 23%
Population Tubulin-Different-Phenotype (%) [3]: 62%
Total Cell Count [3]: 137
Population Apoptotic (%) [4]: 31%
Population Fragmented Nuclei (%) [4]: 27%
Population Healthy Nuclei (%) [4]: 46%
Population Hoechst High Intensity Objects (%) [4]: 5%
Population Membrane Permeable-Phenotype (%) [4]: 6%
Population Mitochondria Different-Phenotype (%) [4]: 10%
Population Mitotic Cells (%) [4]: 68%
Population Normal (%) [4]: 94%
Population Pyknosed Nuclei (%) [4]: 25%
Population Tubulin-Different-Phenotype (%) [4]: 72%
Total Cell Count [4]: 179
Population Apoptotic (%) [5]: 50%
Population Fragmented Nuclei (%) [5]: 12%
Population Healthy Nuclei (%) [5]: 73%
Population Hoechst High Intensity Objects (%) [5]: 1%
Population Membrane Permeable-Phenotype (%) [5]: 1%
Population Mitochondria Different-Phenotype (%) [5]: 0%
Population Mitotic Cells (%) [5]: 50%
Population Normal (%) [5]: 98%
Population Pyknosed Nuclei (%) [5]: 14%
Population Tubulin-Different-Phenotype (%) [5]: 33%
Total Cell Count [5]: 172
Population Apoptotic (%) [6]: 32%
Population Fragmented Nuclei (%) [6]: 33%
Population Healthy Nuclei (%) [6]: 43%
Population Hoechst High Intensity Objects (%) [6]: 3%
Population Membrane Permeable-Phenotype (%) [6]: 5%
Population Mitochondria Different-Phenotype (%) [6]: 5%
Population Mitotic Cells (%) [6]: 67%
Population Normal (%) [6]: 96%
Population Pyknosed Nuclei (%) [6]: 23%
Population Tubulin-Different-Phenotype (%) [6]: 52%
Total Cell Count [6]: 126
Population Apoptotic (%) [7]: 25%
Population Fragmented Nuclei (%) [7]: 19%
Population Healthy Nuclei (%) [7]: 63%
Population Hoechst High Intensity Objects (%) [7]: 0%
Population Membrane Permeable-Phenotype (%) [7]: 2%
Population Mitochondria Different-Phenotype (%) [7]: 8%
Population Mitotic Cells (%) [7]: 75%
Population Normal (%) [7]: 99%
Population Pyknosed Nuclei (%) [7]: 17%
Population Tubulin-Different-Phenotype (%) [7]: 63%
Total Cell Count [7]: 142
Population Apoptotic (%) [8]: 51%
Population Fragmented Nuclei (%) [8]: 26%
Population Healthy Nuclei (%) [8]: 51%
Population Hoechst High Intensity Objects (%) [8]: 5%
Population Membrane Permeable-Phenotype (%) [8]: 11%
Population Mitochondria Different-Phenotype (%) [8]: 12%
Population Mitotic Cells (%) [8]: 48%
Population Normal (%) [8]: 94%
Population Pyknosed Nuclei (%) [8]: 22%
Population Tubulin-Different-Phenotype (%) [8]: 82%
Total Cell Count [8]: 174
Population Apoptotic (%) [9]: 63%
Population Fragmented Nuclei (%) [9]: 18%
Population Healthy Nuclei (%) [9]: 68%
Population Hoechst High Intensity Objects (%) [9]: 8%
Population Membrane Permeable-Phenotype (%) [9]: 0%
Population Mitochondria Different-Phenotype (%) [9]: 3%
Population Mitotic Cells (%) [9]: 36%
Population Normal (%) [9]: 91%
Population Pyknosed Nuclei (%) [9]: 13%
Population Tubulin-Different-Phenotype (%) [9]: 28%
Total Cell Count [9]: 181
Population Apoptotic (%) [10]: 50%
Population Fragmented Nuclei (%) [10]: 37%
Population Healthy Nuclei (%) [10]: 40%
Population Hoechst High Intensity Objects (%) [10]: 0%
Population Membrane Permeable-Phenotype (%) [10]: 4%
Population Mitochondria Different-Phenotype (%) [10]: 11%
Population Mitotic Cells (%) [10]: 50%
Population Normal (%) [10]: 99%
Population Pyknosed Nuclei (%) [10]: 21%
Population Tubulin-Different-Phenotype (%) [10]: 53%
Total Cell Count [10]: 111
Population Apoptotic (%) [11]: 70%
Population Fragmented Nuclei (%) [11]: 25%
Population Healthy Nuclei (%) [11]: 62%
Population Hoechst High Intensity Objects (%) [11]: 2%
Population Membrane Permeable-Phenotype (%) [11]: 0%
Population Mitochondria Different-Phenotype (%) [11]: 13%
Population Mitotic Cells (%) [11]: 29%
Population Normal (%) [11]: 97%
Population Pyknosed Nuclei (%) [11]: 11%
Population Tubulin-Different-Phenotype (%) [11]: 69%
Total Cell Count [11]: 149
Population Apoptotic (%) [12]: 73%
Population Fragmented Nuclei (%) [12]: 36%
Population Healthy Nuclei (%) [12]: 51%
Population Hoechst High Intensity Objects (%) [12]: 5%
Population Membrane Permeable-Phenotype (%) [12]: 6%
Population Mitotic Cells (%) [12]: 26%
Population Normal (%) [12]: 94%
Population Tubulin-Different-Phenotype (%) [12]: 78%
Total Cell Count [12]: 170
